Ecoli rRNA inh: inhibitors of bacterial rRNA selective over humanized ribosomes. E. coli WT GFP vs humanized-ribosome RFP mutants, fluorescence, 24 h; stronger effect = lower value; DMSO median 0, no signal -100. hit rate 1.6% among 350,000. GFP signal change (wild-type ribosome), % (test concentration not listed);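 active = significant combined selectivity score with lowered wild-type GFP, culture density cut under 30%, mutant RFP and density less affected; inactive = any of these conditions unmet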
RAD54 branch: blocks human RAD54 Holliday junction branch migration | FAM/BHQ fluorescence | hit rate 0.14% among 360,000 | inhibition, % at 10.4 µM | AID 602329 | Q92698;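 active = mean normalized replicate activity at least 40 and at least half of replicates scoring 40 or more; inconclusive = only one of the two criteria met; inactive = mean below 40 and under half of replicates reaching 40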;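 note: 0% = median of neutral control wells and 100% = median of positive control wells; inhibitors cause a drop in the FAM fluorescence signal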
AF4-AF9 inh: inhibitors of human MLL-AF4/AF9 interaction; AlphaScreen, biotin-AF4 peptide binding to FLAG-AF9; inhibition, % at 10 µM; hit rate 0.47% among 350,000; AID 651704;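 active = every replicate reaching a set inhibition limit, whatever the replicate mean, cut at about 25% in these data; inconclusive = mean inhibition reaches that limit but some replicates miss it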;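 note: 0% = plate neutral control median and 100% = total signal loss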
GSIS activator: primary screen for activators of insulin secretion dependent on glucose, INS-1E cells, GLuc reporter luminescence. hit rate 0.61% among 370,000. INS-1E GLuc reporter insulin secretion, 2-3 h. AID 743287. activation, % at 16.6 µM;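 active = lowest replicate activation of at least 40%, so every replicate reaches that level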;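 note: 0% = median of neutral control wells and 100% = median of IBMX positive control wells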
RAD52 anneal inh: inhibitors of human RAD52 DNA annealing; AID 651710; inhibition, % at 18.7 µM; hit rate 0.46% among 360,000; P43351; recombinant RAD52 DNA annealing, FRET fluorescence;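 active = every replicate showing at least 50% inhibition; inconclusive = mean inhibition at least 50% but not in every replicate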
E-selectin induc: induces E-selectin expression in human endothelial cells | P16581 | HUVEC E-selectin immunofluorescence imaging; normalized: neutral wells 0, TNF-alpha wells 100 | activation, % at 7.58 µM | hit rate 0.37% among 260,000;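 active = mean E-selectin-positive cell signal at least 10% of the positive control, reached in at least 60% of replicates, without over 20% cell loss; inconclusive = no rule given, readout overlaps actives, possibly toxicity-flagged; inactive = the rest, including those meeting only one limit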
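Material: HUVEC primary endothelial cells; Amount: 3,000 cells per well; Dosing: single concentration; Medium: EGM-2 growth medium on 0.1% gelatin-coated wells; Read-out basis: percent E-selectin-positive cells; Signal: immunofluorescence imaging; Control set: TNF-alpha, DMSO.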
Numbers without * were called inactive; ? = inconclusive; . = not tested or not shown. Compounds with a hit are over-represented: about 2.6% of the library has one in this group of screens.

SMILES	Ecoli rRNA inh	RAD54 branch	AF4-AF9 inh	GSIS activator	RAD52 anneal inh	E-selectin induc
Cn1cc(CN2CCC(C(=O)NC(c3ccc(-c4ccccc4)cc3)c3cnccn3)CC2)c2ccccc21 (centres undefined)	-29.4	-0.4	26.4*	-13.5	8.9	1.2
C[C@H]1CN([C@@H](C)CO)C(=O)Cc2cc(NC(=O)Nc3cccc4ccccc34)ccc2O[C@@H]1CN(C)Cc1ccc(Cl)c(Cl)c1	3.5	-1.7	-0.9	-33.1	12.7	-1.3
Cc1cc(NS(=O)(=O)c2ccc(NC(=O)C(C)Oc3ccc(Cl)cc3)cc2)no1 (centres undefined)	.	.	.	4.9	.	.
CC=Cc1ccc2n(c1=O)C[C@H]1[C@H](CO)[C@@H](C(=O)N(C)C)[C@@H]2N1S(=O)(=O)c1ccccc1C (mixture of isomers)	-2.7	.	-3.8	-0.8	6.9	-0.2
Cc1cc(C)nc(NC(=O)/C=C/c2cccs2)c1	-26.6*	1.0	-37.3	5.3	-27.4	.
Cc1ccc(-c2ccc(=O)n(Cc3c(F)cccc3Cl)n2)cc1	-26.6*	10.0	0.1	-26.5	-11.1	0.0
N#Cc1c(-c2ccco2)ccn(Cc2ccc(F)cc2)c1=O	-5.5	-7.3	1.7	-8.7	-26.1	0.2
O=C(Nc1ccccc1)N1CCCCN2[C@H](C1)[C@H](c1ccc(-c3ccccc3F)cc1)[C@@H]2CO	-11.6	-1.0	-0.2	-14.0	-0.9	0.1
O=C(CCn1ccc2cc(S(=O)(=O)N3CCCC3)ccc21)NCc1cccc(F)c1	-4.8	3.7	0.4	44.5*	-0.6	.
O=C(NCC[C@H]1CC[C@@H](NC(=O)c2cccnc2)[C@@H](CO)O1)Nc1ccc(F)cc1	-1.4	5.8	6.9	-2.5	13.8	-1.2
C[C@@H]1CN([C@@H](C)CO)C(=O)c2cc(NC(=O)CCC(F)(F)F)ccc2O[C@@H](C)CCCCO[C@@H]1CN(C)C(=O)Nc1ccccc1	0.1	-6.9	-2.1	8.4	-10.5	.
COc1ccc(C(=O)Nc2ccc3c(c2)OCCO3)cc1[N+](=O)[O-]	8.3	.	-0.4	10.0	-17.1	46.2*
C/C(=N\NC(=O)C1CCCC1)c1ccc(Cl)cc1	14.4	9.8	0.9	17.2	-10.4	-0.1
O=c1[nH]c2c(s1)C(c1ccccc1)C1C3CCC(C3)C1S2 (centres undefined)	.	0.6	.	.	.	.
CO[C@H]1/C=C/O[C@@]2(C)Oc3c(C)c(O)c4c(O)c(c(C=NN5CCN(C)CC5)c(O)c4c3C2=O)NC(=O)/C(C)=C\C=C\[C@H](C)[C@H](O)[C@@H](C)[C@@H](O)[C@@H](C)[C@H](OC(C)=O)[C@@H]1C	.	-5.9	31.2*	.	-32.5	-2.4
C[C@H]1CN([C@@H](C)CO)C(=O)c2cc(NC(=O)Cn3cnnn3)ccc2O[C@@H]1CN(C)Cc1ccc(Oc2ccccc2)cc1	1.6	-7.6	6.5	-2.2	-12.5	47.9*
N#Cc1ccc(-c2ccc([C@@H]3[C@H]4CN(S(=O)(=O)c5ccccc5)CCCCN4[C@H]3CO)cc2)cc1	-6.5	-4.7	-3.9	-16.1	-23.0	-0.8
O=C(C[C@H]1C=C[C@H](NC(=O)CC2CC2)[C@@H](CO)O1)NCc1ccc(Cl)cc1	-1.1	5.9	-8.8	2.8	-0.7	-0.1
O=C(/C=C/Nc1ccc(Oc2ccccc2)cc1)c1ccco1	-25.0*	.	5.5	-17.2	-19.7	.
C[C@@H]1CN([C@@H](C)CO)C(=O)c2cc(NC(=O)Cc3ccccc3)ccc2O[C@H]1CN(C)S(=O)(=O)c1ccc(F)cc1	0.0	10.5	-2.4	-20.9	-23.0	0.1
COc1ccc(NC(=O)c2sccc2-n2cccc2)cc1	-30.8*	4.4	4.2	2.6	-27.5	5.9
COc1ccc(-c2ccc(SCC(=O)N3CCCC3)nn2)cc1OC	.	3.2	.	81.1*	.	.
O=c1cc(-c2ccccc2)nc2cc(-c3ccc(Br)cc3)[nH]n12	-1.9	0.5	-0.7	2.6	-9.0	.
CO[C@@H]1CN(C)C(=O)c2ccc(NC(=O)c3ccccc3F)cc2OC[C@H](C)N(CC2CC2)C[C@@H]1C	-1.1	8.0	0.0	10.0	-3.4	-0.1
COc1ccc(S(=O)(=O)N(C)C[C@@H]2Oc3ccc(NC(=O)Nc4ccccc4)cc3CC(=O)N([C@@H](C)CO)C[C@@H]2C)cc1	-3.6	72.0*	3.0	-29.5	0.5	-0.1

High-throughput results: PubChem, Broad Institute
